Usually Ki stands for the equilibrium dissociation constant of an inhibitor or competing ligand from its target. A word on the EC50: it is the midpoint of the concentration-response curve. Lower therefore signals a more potent agent. Usually Emax stands for the size of the effect at its maximum, as opposed to the concentration needed. By Kb is commonly meant the affinity of an antagonist, worked out from how it opposes an agonist.

This is an account of results in ChEMBL document CHEMBL1777808, “Preparation and pharmacological evaluation of a novel series of 2-(phenylthio)benzo[b]thiophenes as selective MT2 receptor ligands” (Eur J Med Chem, 2011).

The species entered for one assay is Homo sapiens. Description: Selectivity ratio of Ki for human MT1 receptor to Ki for human MT2 receptor. The essentials: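 Ki values from competition binding on membranes of stably transfected CHO cells (human MT1 or MT2). Ratio is MT1 Ki over MT2 Ki.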
Assay [1] has as its target T1, Melatonin receptor type 1B (Homo sapiens, UniProt P49286).
T1 sequence (P49286 whole entry): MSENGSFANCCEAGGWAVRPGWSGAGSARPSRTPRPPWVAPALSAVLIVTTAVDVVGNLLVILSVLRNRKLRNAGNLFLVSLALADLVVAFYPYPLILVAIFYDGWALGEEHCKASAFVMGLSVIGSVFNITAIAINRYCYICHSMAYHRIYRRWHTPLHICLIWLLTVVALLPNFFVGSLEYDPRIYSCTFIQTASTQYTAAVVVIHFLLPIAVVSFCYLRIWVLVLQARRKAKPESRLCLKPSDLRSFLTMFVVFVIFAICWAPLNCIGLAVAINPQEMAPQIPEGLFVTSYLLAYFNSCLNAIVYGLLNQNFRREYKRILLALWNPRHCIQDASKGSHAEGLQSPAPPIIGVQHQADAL
Description: Displacement of 2-[125I]iodomelatonin from human MT2 receptor expressed in CHO cells. Type of assay: cell-based.

Assay [2] has as its target T1, Melatonin receptor type 1B. Description: Agonist activity at human MT2 receptor expressed in CHO cells by [35S]GTPgamma binding assay. It counts as functional, cell-based.
Assay [3] addresses T2, Melatonin receptor type 1A (Homo sapiens, UniProt P48039). Description: Displacement of 2-[125I]iodomelatonin from human MT1 receptor expressed in CHO cells. Type of assay: cell-based.
In assay [4] the target is T3, Melatonin receptor type 1B (Homo sapiens) (UniProt P49286).
T3 sequence (whole entry): T1 sequence (P49286 whole entry)
Description: Agonist activity at human MT2 receptor expressed in CHO cells by [35S]GTPgamma binding assay relative to melatonin. It counts as functional, cell-based.

Assay [5] deals with T2, Melatonin receptor type 1A. Description: Agonist activity at human MT1 receptor expressed in CHO cells by [35S]GTPgamma binding assay. It counts as functional, cell-based.
Assay [6] concerns the target T2, Melatonin receptor type 1A. Description: Antagonist activity at human MT1 receptor expressed in CHO cells assessed as inhibition of melatonin-induced [35S]GTPgamma binding. It counts as functional, cell-based. The essentials: (§1)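 Then 0.2 nM [35S]GTPγS added, 1 h at room temperature in HEPES pH 7.4/NaCl/MgCl2/GDP/saponin buffer. Filtration, three ice-cold washes.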

Assay [7] concerns the target T2, Melatonin receptor type 1A. Description: Agonist activity at human MT1 receptor expressed in CHO cells by [35S]GTPgamma binding assay relative to melatonin. Type of assay: functional, cell-based.
Assay [8] deals with T3, Melatonin receptor type 1B (Homo sapiens). Description: Antagonist activity at human MT2 receptor expressed in CHO cells assessed as inhibition of melatonin-induced [35S]GTPgamma binding. Type of assay: functional, cell-based. The essentials: as §1

T2 sequence (P48039 whole entry): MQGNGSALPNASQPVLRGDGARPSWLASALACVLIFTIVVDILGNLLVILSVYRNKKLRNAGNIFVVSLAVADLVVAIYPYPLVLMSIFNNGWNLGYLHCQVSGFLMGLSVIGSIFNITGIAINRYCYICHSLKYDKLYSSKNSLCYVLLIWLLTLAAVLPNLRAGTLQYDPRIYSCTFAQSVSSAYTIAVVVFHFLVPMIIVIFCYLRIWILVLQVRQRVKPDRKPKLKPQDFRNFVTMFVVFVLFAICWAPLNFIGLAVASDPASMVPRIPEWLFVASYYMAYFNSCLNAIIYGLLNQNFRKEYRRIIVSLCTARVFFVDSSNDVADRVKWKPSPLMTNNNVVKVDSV

Turning to `O=C(CBr)NCCc1c(Sc2ccc(F)cc2)sc2ccc(F)cc12`, the Ratio Ki in the assay listed under Homo sapiens stood at 4.2. Also, the values for the inhibitory constant (Ki) in [1] and in assay [3] were 5.21 nM and 22.1 nM, respectively. The results for the EC50 in assay [2] and in assay [5] were 7.27 nM and greater than 10000 nM, respectively. Moreover, in assay [4], the maximal response (Emax) is 47%.
Take `C=CC(=O)NCCc1c(Sc2ccc(F)cc2)sc2ccc(F)cc12`: the Ratio Ki in the assay filed under Homo sapiens was determined as 22. Further, the inhibition constant (Ki) is 10.7 nM in assay [1] and 236 nM in [3].
As to `O=C(CCCCl)NCCc1c(Sc2ccc(F)cc2)sc2ccc(F)cc12`, in the assay filed under Homo sapiens, the Ratio Ki is 115. The results for the Ki in assay [1] and in [3] were 24.8 nM and 2860 nM, respectively.
On the same counts, the results for `O=C(NCCc1c(Sc2ccc(F)cc2)sc2ccc(F)cc12)C1CCC1` are 4.7, 194 nM and 915 nM.
As for `CC(=O)NCCc1csc2ccc(F)cc12`, the Ratio Ki in the assay filed under Homo sapiens worked out at 5. Besides, the Ki in [1] worked out at 4.87 nM; in [3] it was 24.6 nM. Further, the half-maximal effective concentration (EC50) in assay [2] amounted to 0.68 nM; in assay [5], 23.8 nM. The Emax in assay [4] turned out to be 61%; in assay [7] it was 87%. In addition, the antagonist dissociation constant (Kb) in assay [6] was 62.8 nM; in [8], greater than 10000 nM.
`CC(=O)NCCc1c(Sc2ccc(F)cc2)sc2ccc(F)cc12`: in the assay filed under Homo sapiens, the Ratio Ki was 65.5. The figures for the Ki in [1] and in assay [3] were 0.87 nM and 57 nM, respectively. Besides, the EC50 is 0.64 nM in [2] and 202 nM in assay [5]. Further, the figures for the Emax in assay [4] and in assay [7] were 42% and 33%, respectively.
Regarding `CCC(=O)NCCc1c(Sc2ccc(F)cc2)sc2ccc(F)cc12`, in the assay filed under Homo sapiens, the Ratio Ki worked out at 51.4. Also, the inhibition constant (Ki) came to 4.4 nM in assay [1] and 226 nM in [3]. Besides, the EC50 in [2] and in assay [5] was greater than 10000 nM throughout. The Imax in assay [6] is 115%; in assay [8] it was 92%. Besides, the antagonist equilibrium constant (Kb) in [6] worked out at 42 nM; in assay [8], 0.67 nM.
Turning to `C=CCC(=O)NCCc1c(Sc2ccc(F)cc2)sc2ccc(F)cc12`, in the assay listed under Homo sapiens, the Ratio Ki came to 220. In addition, the Ki in [1] stood at 0.24 nM; in [3], 52.8 nM. For the same compound, the 50% effective concentration (EC50) in assay [2] came to 2.15 nM; in [5] it was 188 nM. For the same compound, the Emax in assay [4] is 52.4%; in assay [7], 45%.
